{"source": "ChEMBL document CHEMBL1124808", "about": "“The synthesis and antiallergy activity of 1-(aryloxy)-4-(4-arylpiperazinyl)-2-butanol derivatives” (1990)", "key": {"Rattus norvegicus [1]": {"test_system": "Rattus norvegicus", "experiment": "Percent change in volume of foot edema of test compound to that of positive control was determined at a dose of 31.6 mg/kg in rat; -41/-61", "assay_type": "functional"}, "Rattus norvegicus [2]": {"test_system": "Rattus norvegicus", "experiment": "Percent change in volume of foot edema of test compound to that of positive control was determined at a dose of 31.6 mg/kg in rat; -69/-69", "assay_type": "functional"}, "Rattus norvegicus [3]": {"test_system": "Rattus norvegicus", "experiment": "Percent change in volume of foot edema of test compound to that of positive control was determined at a dose of 10 mg/kg in rat; -14/-62", "assay_type": "functional"}, "Rattus norvegicus [4]": {"test_system": "Rattus norvegicus", "experiment": "Percent change in volume of foot edema of test compound to that of positive control was determined at a dose of 31.6 mg/kg in rat; -87/-83", "assay_type": "functional"}, "Rattus norvegicus [5]": {"test_system": "Rattus norvegicus", "experiment": "Percent change in volume of foot edema of test compound to that of positive control was determined at a dose of 10 mg/kg in rat; -38/-88", "assay_type": "functional"}, "Rattus norvegicus [6]": {"test_system": "Rattus norvegicus", "experiment": "Percent change in volume of foot edema of test compound to that of positive control was determined at a dose of 31.6 mg/kg in rat; -80/-83", "assay_type": "functional"}, "Rattus norvegicus [7]": {"test_system": "Rattus norvegicus", "experiment": "Percent change in volume of foot edema of test compound to that of positive control was determined at a dose of 10 mg/kg in rat; -36/-65", "assay_type": "functional"}, "Rattus norvegicus [8]": {"test_system": "Rattus norvegicus", "experiment": "Percent change in volume of foot edema of test compound to that of positive control was determined at a dose of 31.6 mg/kg in rat; -64/-73", "assay_type": "functional"}, "Rattus norvegicus [9]": {"test_system": "Rattus norvegicus", "experiment": "Percent change in volume of foot edema of test compound to that of positive control was determined at a dose of 10 mg/kg in rat; -15/-73", "assay_type": "functional"}, "Rattus norvegicus [10]": {"test_system": "Rattus norvegicus", "experiment": "Percent change in volume of foot edema of test compound to that of positive control was determined at a dose of 10 mg/kg in rat; -49/-81", "assay_type": "functional"}, "Rattus norvegicus [11]": {"test_system": "Rattus norvegicus", "experiment": "Percent change in volume of foot edema of test compound to that of positive control was determined at a dose of 3.16 mg/kg in rat; -20/-78", "assay_type": "functional"}, "Rattus norvegicus [12]": {"test_system": "Rattus norvegicus", "experiment": "Percent change in volume of foot edema of test compound to that of positive control was determined at a dose of 31.6 mg/kg in rat; -56/-65", "assay_type": "functional"}, "Rattus norvegicus [13]": {"test_system": "Rattus norvegicus", "experiment": "Percent change in volume of foot edema of test compound to that of positive control was determined at a dose of 31.6 mg/kg in rat; -77/-67", "assay_type": "functional"}, "Rattus norvegicus [14]": {"test_system": "Rattus norvegicus", "experiment": "Percent change in volume of foot edema of test compound to that of positive control was determined at a dose of 10 mg/kg in rat; -41/-59", "assay_type": "functional"}, "Cavia porcellus": {"species_on_record": "Cavia porcellus", "experiment": "Dose that protects 50% of guinea pig from collapse was determined in guinea pig anaphylaxis assay", "assay_type": "functional", "settings": "read-out: PD50", "procedure,_shortened": "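Guinea pigs dosed by gavage (10 mL/kg) with compound in 0.5% Tween 80/water; reference theophylline 100 mg/kg po. At 1–24 h, exposed in chamber to aerosolized 1% (w/v) egg albumin at 10 L air/min for up to 5 min; protected if no collapse within 5 min. PD50 by Litchfield and Wilcoxon.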"}, "Rattus norvegicus [15]": {"test_system": "Rattus norvegicus", "experiment": "Percent change in volume of foot edema of test compound to that of positive control was determined at a dose of 31.6 mg/kg in rat; -23/-81", "assay_type": "functional"}, "Rattus norvegicus [16]": {"test_system": "Rattus norvegicus", "experiment": "Percent change in volume of foot edema of test compound to that of positive control was determined at a dose of 31.6 mg/kg in rat; -79/-65", "assay_type": "functional"}, "Rattus norvegicus [17]": {"test_system": "Rattus norvegicus", "experiment": "Percent change in volume of foot edema of test compound to that of positive control was determined at a dose of 10 mg/kg in rat; +22/-73", "assay_type": "functional"}, "Rattus norvegicus [18]": {"test_system": "Rattus norvegicus", "experiment": "Percent change in volume of foot edema of test compound to that of positive control was determined at a dose of 31.6 mg/kg in rat; -15/-60", "assay_type": "functional"}, "Rattus norvegicus [19]": {"test_system": "Rattus norvegicus", "experiment": "Percent change in volume of foot edema of test compound to that of positive control was determined at a dose of 31.6 mg/kg in rat; -35/-69", "assay_type": "functional"}, "Rattus norvegicus [20]": {"test_system": "Rattus norvegicus", "experiment": "Percent change in volume of foot edema of test compound to that of positive control was determined at a dose of 31.6 mg/kg in rat; -30/-81", "assay_type": "functional"}, "Rattus norvegicus [21]": {"test_system": "Rattus norvegicus", "experiment": "Percent change in volume of foot edema of test compound to that of positive control was determined at a dose of 31.6 mg/kg in rat; -87/-67", "assay_type": "functional"}, "Rattus norvegicus [22]": {"test_system": "Rattus norvegicus", "experiment": "Percent change in volume of foot edema of test compound to that of positive control was determined at a dose of 10 mg/kg in rat; -73/-59", "assay_type": "functional"}, "Rattus norvegicus [23]": {"test_system": "Rattus norvegicus", "experiment": "Percent change in volume of foot edema of test compound to that of positive control was determined at a dose of 3.16 mg/kg in rat; -8/-67", "assay_type": "functional"}, "Rattus norvegicus [24]": {"test_system": "Rattus norvegicus", "experiment": "Percent change in volume of foot edema of test compound to that of positive control was determined at a dose of 10 mg/kg in rat; -54/-72", "assay_type": "functional"}, "Rattus norvegicus [25]": {"test_system": "Rattus norvegicus", "experiment": "Oral Antiallergic activity in the passive foot anaphylaxis (PFA) assay of various amines at the dose of 3.16 mg/kg; -4/-78", "assay_type": "functional"}, "Rattus norvegicus [26]": {"test_system": "Rattus norvegicus", "experiment": "Percent change in volume of foot edema of test compound to that of positive control was determined at a dose of 31.6 mg/kg in rat; -60/-74", "assay_type": "functional"}, "Rattus norvegicus [27]": {"test_system": "Rattus norvegicus", "experiment": "Percent change in volume of foot edema of test compound to that of positive control was determined at a dose of 10 mg/kg in rat; -26/-62", "assay_type": "functional"}, "Rattus norvegicus [28]": {"test_system": "Rattus norvegicus", "experiment": "Percent change in volume of foot edema of test compound to that of positive control was determined at a dose of 31.6 mg/kg in rat; -49/-78", "assay_type": "functional"}, "Rattus norvegicus [29]": {"test_system": "Rattus norvegicus", "experiment": "Percent change in volume of foot edema of test compound to that of positive control was determined at a dose of 31.6 mg/kg in rat; -25/-93"}}, "data": [{"smiles": "CN(CCC(O)COc1ccccc1)CCN(C)c1ccccc1.O=C(O)C(=O)O", "note": "(configuration not stated)", "values": [{"measurement": "PFA", "setting": "Rattus norvegicus [1]", "value": -41}]}, {"smiles": "COc1ccccc1OCC(O)CCN1CCN(c2ccccc2)CC1", "note": "(configuration not stated)", "values": [{"measurement": "PFA", "setting": "Rattus norvegicus [2]", "value": -69}, {"measurement": "PFA", "setting": "Rattus norvegicus [3]", "value": -14}]}, {"smiles": "CC(=O)c1ccc(N2CCN(CCC(O)COc3ccc(F)cc3)CC2)cc1", "note": "(configuration not stated)", "values": [{"measurement": "PFA", "setting": "Rattus norvegicus [4]", "value": -87}, {"measurement": "PFA", "setting": "Rattus norvegicus [5]", "value": -38}]}, {"smiles": "CC(=O)c1ccc(N2CCN(CCC(O)COc3ccccc3)CC2)cc1", "note": "(configuration not stated)", "values": [{"measurement": "PFA", "setting": "Rattus norvegicus [6]", "value": -80}, {"measurement": "PFA", "setting": "Rattus norvegicus [7]", "value": -36}]}, {"smiles": "Cl.Cl.N#Cc1ccc(OCC(O)CCN2CCN(c3ccccc3)CC2)cc1", "note": "(configuration not stated)", "values": [{"measurement": "PFA", "setting": "Rattus norvegicus [8]", "value": -64}, {"measurement": "PFA", "setting": "Rattus norvegicus [9]", "value": -15}]}, {"smiles": "OC(CCN1CCN(c2ccccc2)CC1)COc1ccc(Br)cc1", "note": "(configuration not stated)", "values": [{"measurement": "PFA", "setting": "Rattus norvegicus [10]", "value": -49}, {"measurement": "PFA", "setting": "Rattus norvegicus [11]", "value": -20}, {"measurement": "PFA", "setting": "Rattus norvegicus [12]", "value": -56}]}, {"smiles": "Cc1ccc(N2CCN(CCC(O)COc3ccc(F)cc3)CC2)cc1.Cl.Cl", "note": "(configuration not stated)", "values": [{"measurement": "PFA", "setting": "Rattus norvegicus [13]", "value": -77}, {"measurement": "PFA", "setting": "Rattus norvegicus [14]", "value": -41}]}, {"smiles": "Cn1c(=O)c2nc[nH]c2n(C)c1=O.O", "note": "[THEOPHYLLINE]", "values": [{"measurement": "ED50", "setting": "Cavia porcellus", "value": 75, "unit": "mg/kg"}]}, {"smiles": "OC(COc1ccccc1)CN1CCN(c2ccccc2)CC1", "note": "(configuration not stated)", "values": [{"measurement": "PFA", "setting": "Rattus norvegicus [15]", "value": -23}]}, {"smiles": "COc1ccccc1N1CCN(CCC(O)COc2ccccc2)CC1", "note": "(configuration not stated)", "values": [{"measurement": "PFA", "setting": "Rattus norvegicus [16]", "value": -79}, {"measurement": "PFA", "setting": "Rattus norvegicus [17]", "value": 22}]}, {"smiles": "CN(C)CCOC(c1ccccc1)c1ccccc1", "note": "[DIPHENHYDRAMINE]", "values": [{"measurement": "ED50", "setting": "Cavia porcellus", "value": 23.3, "unit": "mg/kg"}, {"measurement": "PFA", "setting": "Rattus norvegicus [18]", "value": -15}]}, {"smiles": "OC(CCN1CCN(c2ccccc2)CC1)COc1cccc2ccccc12", "note": "(configuration not stated)", "values": [{"measurement": "PFA", "setting": "Rattus norvegicus [19]", "value": -35}]}, {"smiles": "OC(CCN1CC=C(c2ccccc2)CC1)COc1ccccc1", "note": "(configuration not stated)", "values": [{"measurement": "PFA", "setting": "Rattus norvegicus [20]", "value": -30}]}, {"smiles": "Cl.OC(CCN1CCN(c2ccc(Cl)cc2)CC1)COc1ccc(F)cc1", "note": "(configuration not stated)", "values": [{"measurement": "PFA", "setting": "Rattus norvegicus [21]", "value": -87}, {"measurement": "PFA", "setting": "Rattus norvegicus [22]", "value": -73}, {"measurement": "ED50", "setting": "Cavia porcellus", "value": 7.85, "unit": "mg/kg"}, {"measurement": "PFA", "setting": "Rattus norvegicus [23]", "value": -8}]}, {"smiles": "Cc1ccc(N2CCN(CCC(O)COc3ccc(Cl)cc3)CC2)cc1.Cl", "note": "(configuration not stated)", "values": [{"measurement": "PFA", "setting": "Rattus norvegicus [24]", "value": -54}, {"measurement": "PFA", "setting": "Rattus norvegicus [25]", "value": -4}, {"measurement": "PFA", "setting": "Rattus norvegicus [26]", "value": -60}]}, {"smiles": "OC(CCN1CCN(c2ccccc2)CC1)COc1cccc(C(F)(F)F)c1", "note": "(configuration not stated)", "values": [{"measurement": "PFA", "setting": "Rattus norvegicus [27]", "value": -26}, {"measurement": "PFA", "setting": "Rattus norvegicus [28]", "value": -49}]}, {"smiles": "CC(=O)c1ccc(OCC(O)CCN2CCN(c3ccccc3)CC2)cc1.Cl.Cl", "note": "(configuration not stated)", "values": [{"measurement": "PFA", "setting": "Rattus norvegicus [29]", "value": -25}]}]}
